Bioassay records from PubChem.
Hits are enriched below; roughly 2.3% of the tested compounds scored in any of these assays.
TAAR1 ag: human TAAR1 agonism; Q96RJ0; CHO RD-HGA16 TAAR1, Fluo-8 calcium fluorescence; vehicle wells 0%, saturating PEA agonist 100%; activation, % at 3 µM; hit rate 0.99% among 360,000; AID 624467;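 active = activation above the mean activation of all test compounds in the run plus 3 SD, cut at about 38% in these data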
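Test system: RD-HGA16 (CHO) cells co-expressing Gα16 and hTAAR1; dosing: one-point dosing at 3 µM (nominal); timing: 17-24 h seeding, 75 min 37 °C dye, 30 min RT; signal: kinetic Fluo-8 calcium fluorescence; read-out basis: % activation relative to PEA EC100 response; controls: DMSO and PEA EC100; replicates: n 1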
OXTR ag: agonists of human oxytocin receptor. P30559. AID 2435. CHO-OTR cells, Fluo-8 calcium fluorescence; normalized: DMSO 0%, oxytocin 100%. hit rate 0.32% among 320,000. activation, % at 3 µM;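 active = activation above the mean of all tested compounds plus 3 SD, cutoff set per screening run, cut at about 20% in these data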;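 also: peak over basal fluorescence ratio from a 100 s FLIPR kinetic read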
OXTR potentiator: potentiates the human oxytocin receptor response; CHO-OTR cells, Fluo-8 calcium fluorescence, potentiator mode; 0% = oxytocin EC15, 100% = EC100; hit rate 0.061% among 320,000; P30559; activation, % at 3 µM;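 active = activation above that plate's cutoff, the mean activation of tested compounds plus 3 SD, cut at about 6.6% in these data, passing the limit was not always enough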;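 also: 100% uses oxytocin at 75 nM as the full agonist control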
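Assay system: CHO cell line stably expressing human OTR. Reagent: EC15 oxytocin agonist. Dosing: single dose, 3.0 µM nominal final compound concentration. Timing: compound 6 min at room temperature before oxytocin, 100 s read. Signal: kinetic Fluo-8 calcium fluorescence. Controls: oxytocin EC15 low and EC100 high.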
TAAR1 antagonist: antagonists of human TAAR1; Q96RJ0; CHO RD-HGA16 TAAR1, Fluo-8 calcium fluorescence, antagonist; inhibition, % at 3 µM; hit rate 1.5% among 360,000;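 active = inhibition above a per-plate cutoff, the mean inhibition of test compounds on that plate plus 3 SD, cut at about 49% in these data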;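 also: 0% = DMSO plus EC80 beta-PEA response and 100% = DMSO alone without agonist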
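test system = CHO RD-HGA16 cells bearing hTAAR1 | replication = singlicate | controls = DMSO-only wells and EC80 β-PEA-stimulated wells | reagent = EC80 β-phenethylamine stimulus | read-out basis = percent inhibition of PEA-evoked calcium signal, max/basal emission ratio | schedule = seeding 17-24 h prior, 75-min 37 °C, 30-min RT dye loading | signal = kinetic Fluo-8 calcium fluorescence measurement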
V1aR counter: counter-screen for oxytocin receptor agonists: human V1a receptor agonists. P37288. CHO-V1R cells, Fluo-8 calcium fluorescence, agonist mode; 0% DMSO, 100% 3 nM vasopressin. activation, % at 3 µM. hit rate 0.25% among 320,000. AID 2797;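 active = activation above the mean activation of all tested compounds plus 3 SD, per screening run, cut at about 20% in these data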;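 also: signal is peak over basal fluorescence ratio across a 100 second FLIPR read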
Target sequence (P37288 whole entry, looked up): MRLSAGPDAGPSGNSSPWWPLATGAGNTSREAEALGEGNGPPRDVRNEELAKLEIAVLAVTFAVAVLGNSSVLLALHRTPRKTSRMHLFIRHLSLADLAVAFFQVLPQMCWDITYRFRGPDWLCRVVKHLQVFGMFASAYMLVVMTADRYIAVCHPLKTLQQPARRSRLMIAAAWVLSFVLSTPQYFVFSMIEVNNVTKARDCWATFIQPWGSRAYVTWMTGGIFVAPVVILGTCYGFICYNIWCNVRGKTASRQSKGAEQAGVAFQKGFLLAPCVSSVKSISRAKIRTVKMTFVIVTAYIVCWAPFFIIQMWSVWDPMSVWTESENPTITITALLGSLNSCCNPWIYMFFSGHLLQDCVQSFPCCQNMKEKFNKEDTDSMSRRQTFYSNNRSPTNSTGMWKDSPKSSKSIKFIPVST
nonsel antag count: nonselective antagonism, TAAR1 counter-screen | shares compounds with TAAR1 antagonist | counterscreen cell line, calcium fluorescence, antagonist mode | inhibition, % at 3 µM | hit rate 77% among 2,400; in the data active = inhibition above about 22%;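 also: CHO-Ga16 host cells stimulated with ATP at an EC80 level; 0% = agonist EC80 plus vehicle and 100% = vehicle without agonist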
TAAR1 ant conf: human TAAR1 antagonism, confirmed. hit rate 40% among 2,400. TAAR1-expressing cells, fluorescence antagonist read-out. inhibition, % at 3 µM. shares compounds with TAAR1 antagonist. AID 651785; in the data active = inhibition above about 49%;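 also: CHO-Ga16 host cells challenged with agonist PEA near its EC80; 0% = agonist at EC80 plus vehicle and 100% = vehicle with no agonist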
Ga16 ag counter: nonselective Ga16 agonism, counter-screen; activation, % at 3 µM; hit rate 18% among 2,400; shares compounds with TAAR1 antagonist; Ga16-expressing cells, calcium fluorescence, agonist counterscreen; in the data active = activation above about 12%;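 also: 0% = vehicle wells and 100% = saturating stimulus response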
TAAR1 ag count: counter-screen for human TAAR1 antagonists: TAAR1 agonists. shares compounds with TAAR1 antagonist. AID 651955. activation, % at 3 µM. hit rate 2% among 2,400. hTAAR1 cell line, fluorescence activation, agonist mode; in the data active = activation above about 37%;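 also: CHO cells stably expressing TAAR1 with calcium dye readout; 0% = DMSO vehicle and 100% = full agonist response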
Starred values were filed as active, the others as inactive.

How did O=C(c1cc(-c2cccs2)nn1-c1ccccc1)N1CCN(S(=O)(=O)c2ccccc2)CC1 do in these assays?
TAAR1 ag: 9; OXTR ag: -2; OXTR potentiator: -9; TAAR1 antagonist: 68*; V1aR counter: -1; nonsel antag count: 30*; TAAR1 ant conf: 52*; Ga16 ag counter: 8; TAAR1 ag count: 7

How did C=C(C)c1ccc(C(C)(C)NC(=O)N2CCN(C)CC2)cc1 do in these assays?
TAAR1 ag: 9; OXTR ag: 0; OXTR potentiator: -1; TAAR1 antagonist: -5; V1aR counter: 0

How did O=C(Cn1cnc2ccccc21)N1CCc2ccccc21 do in these assays?
TAAR1 ag: 1; OXTR ag: 1; OXTR potentiator: -1; TAAR1 antagonist: 15; V1aR counter: 1

Results for COc1cccc(C(=O)N[C@@H](Cc2cccnc2)C(=O)N2CCC[C@H]2C(=O)NCc2ccccc2)c1 ?
TAAR1 ag: 0; TAAR1 antagonist: -6

What do the screens show for `CCOc1ccc(CCNC(=O)C2CCN(C(=O)N(C)C)CC2)cc1OCC`?
TAAR1 ag: 10; OXTR ag: -2; OXTR potentiator: -3; TAAR1 antagonist: 10; V1aR counter: 1

Results for Cc1cccc(OCC(=O)NNC(=O)C2CCN(c3ncnc4sc(C)c(C)c34)CC2)c1 ?
TAAR1 ag: 19; OXTR ag: 2; OXTR potentiator: -15; TAAR1 antagonist: 75*; V1aR counter: 2; nonsel antag count: 36*; TAAR1 ant conf: 52*; Ga16 ag counter: 11; TAAR1 ag count: 20

How did CCCOc1ccc(CCc2n[nH]c(=S)n2-c2ccccc2)cc1 do in these assays?
TAAR1 ag: 2; OXTR ag: 1; OXTR potentiator: -10; TAAR1 antagonist: -5; V1aR counter: 2

Results for CC(=O)Nc1cc(-c2cccc(F)c2)cn2c(-c3ccccc3)cnc12 ?
TAAR1 ag: 11; TAAR1 antagonist: 61*; nonsel antag count: 35*; TAAR1 ant conf: 43; Ga16 ag counter: 4; TAAR1 ag count: 8

Results for COc1ccc2c(c1)CC/C(=C\c1ccc(OC)c(Cn3cccn3)c1)C2=O ?
TAAR1 ag: 12; OXTR ag: 7; OXTR potentiator: -20; TAAR1 antagonist: 60*; V1aR counter: 7; nonsel antag count: 34*; TAAR1 ant conf: 51*; Ga16 ag counter: 8; TAAR1 ag count: 9

Results for Cc1ccc(NC(=O)c2ccc(CSc3nnc(-c4ccncc4)n3C)cc2)cc1 ?
TAAR1 ag: 3; OXTR ag: 1; OXTR potentiator: -3; TAAR1 antagonist: -1; V1aR counter: 0

Results for CC(C)(C)c1cc(NC(=O)c2ccc(OC3CCCC3)cc2)no1 ?
TAAR1 ag: 0; OXTR ag: -1; OXTR potentiator: -11; TAAR1 antagonist: 51*; V1aR counter: 3; nonsel antag count: 25*; TAAR1 ant conf: 31; Ga16 ag counter: 4; TAAR1 ag count: 3

Results for O=C(/C=C/c1cn(-c2ccccc2)nc1-c1cccc(Cl)c1)N1CCN(c2ccccn2)CC1 ?
TAAR1 ag: 0; OXTR ag: 0; OXTR potentiator: -9; TAAR1 antagonist: 53*; V1aR counter: 0; nonsel antag count: 18; TAAR1 ant conf: 31; Ga16 ag counter: 3; TAAR1 ag count: 4

What do the screens show for `Cc1[nH]c2ccccc2c1C(C[N+](=O)[O-])c1ccco1` (stereo not given)?
TAAR1 ag: -2; OXTR ag: -1; OXTR potentiator: -8; TAAR1 antagonist: -4; V1aR counter: -1

How did c1ccc(Nc2ccc3c4c(cccc24)CC3)cc1 do in these assays?
TAAR1 ag: 23; OXTR ag: 1; OXTR potentiator: -3; TAAR1 antagonist: 38; V1aR counter: 4

What do the screens show for `O=C(c1cnc2ccccn2c1=O)N1CCCc2ccccc21`?
TAAR1 ag: 11; OXTR ag: 1; OXTR potentiator: -3; TAAR1 antagonist: 12; V1aR counter: 0

How did CC(C)(C)NC(=S)NNC(=O)[C@H]1C[C@@H]1c1ccccc1 do in these assays?
TAAR1 ag: 0; OXTR ag: 0; OXTR potentiator: -2; TAAR1 antagonist: -3; V1aR counter: 0

How did Cc1ccc(C2c3[nH]c4ccccc4c3C[C@H]3C(=O)N(c4ccccc4C(=O)NCCN4CCOCC4)C(=O)N23)cc1 (stereo not given in full) do in these assays?
TAAR1 ag: 10; OXTR ag: 5; OXTR potentiator: -1; TAAR1 antagonist: 61*; V1aR counter: 3; nonsel antag count: 27*; TAAR1 ant conf: 42; Ga16 ag counter: 7; TAAR1 ag count: 9

What do the screens show for `COc1ccc(-c2[nH]c3ccccc3c2SCCNC(=O)c2ccccc2)cc1`?
TAAR1 ag: 2; OXTR ag: 0; OXTR potentiator: -7; TAAR1 antagonist: 70*; V1aR counter: 0; nonsel antag count: 23*; TAAR1 ant conf: 41; Ga16 ag counter: 5; TAAR1 ag count: 5

Results for COC(=O)[C@]1(Cc2ccccc2)N[C@H](CN(C)C(=O)c2ccc(C(C)(C)C)cc2)[C@@H]2C(=O)N(Cc3ccccc3)C(=O)[C@@H]21 ?
TAAR1 ag: 1; OXTR ag: 3; OXTR potentiator: -2; TAAR1 antagonist: -14; V1aR counter: 2

What do the screens show for `Cc1cccn2c(=O)c3cc(C#N)c(=NC(=O)c4cccs4)n(CCCOC(C)C)c3nc12`?
TAAR1 ag: 14; OXTR ag: -2; OXTR potentiator: -8; TAAR1 antagonist: 67*; V1aR counter: -1; nonsel antag count: 24*; TAAR1 ant conf: 48; Ga16 ag counter: 9; TAAR1 ag count: 8
